Measurements published in ChEMBL document CHEMBL3108706, “Design, synthesis, and biological activity of novel dicoumarol glucagon-like peptide 1 conjugates” (J Med Chem, 2013).
The source made the active and inactive calls. No cut-off for these calls is given here.

Assays:
[1] = tested on: Mus musculus; test: Hypoglycemic activity in C57BL/6J-m+/+Leprdb (db/db) mouse assessed as time required to reduce plasma glucose level below 8.35 mM at 25 nmol/kg, ip administered for 0.5 hrs; type: functional
In short: (§1)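 Non-fasted male db/db mice (7 weeks, free access to food and water) got a single ip injection (25 or 150 nmol/kg) or saline. Mean ± SD, n = 6.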

[2] = tested on: Mus musculus; test: Antidiabetic activity in C57BL/6J-m+/+Leprdb (db/db) mouse assessed as reduction of blood glucose AUC (0 to 48 hrs) at 25 nmol/kg, ip administered for 0.5 hrs; type: functional, organism-based; in short: as §1
[3] = tested on: Mus musculus; test: Antidiabetic activity in C57BL/6J-m+/+Leprdb (db/db) mouse assessed as reduction of blood glucose level at 25 nmol/kg, ip qd administered for 49 days followed by glucose challenge on day 52 measured after 120 mins post glucose challenge by IPGTT; type: functional, organism-based
In short: (§2)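 Mice from the 49-day once-daily ip dosing study (db/db, n = 8/group) were tested by IPGTT on day 0 and day 52, 3 days after the last dose. They were fasted 18 h, challenged ip with 1 g/kg glucose, and tail-vein glucose was read with a meter at 0, 15, 30, 45, 60, 90 and 120 min.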

[4] = tested on: Mus musculus; test: Hypoglycemic activity in C57BL/6J-m+/+Leprdb (db/db) mouse assessed as reduction of plasma glucose level at 25 nmol/kg, ip administered 0.5 hrs prior to glucose challenge measured at 21.5 hrs by IPGTT (reference value: >30 mM); type: functional
[5] = tested on: Rattus norvegicus; test: Anticoagulant activity in Sprague-Dawley rat assessed as activated […] time at 25 nmol/kg, iv administered for 6 days measured on day 7 by coagulometric analysis (reference value: 26.5 +/- 0.81 secs); type: functional
[6] = tested on: Mus musculus; test: Antidiabetic activity in C57BL/6J-m+/+Leprdb (db/db) mouse assessed as reduction of blood glucose level at 50 nmol/kg, ip qd administered for 49 days followed by glucose challenge on day 52 measured up to 90 mins post glucose challenge by IPGTT; type: functional, organism-based; in short: as §2
[7] = tested on: Rattus norvegicus; test: Anticoagulant activity in Sprague-Dawley rat assessed as activated […] time at 150 nmol/kg, iv administered for 6 days measured on day 7 by coagulometric analysis (reference value: 26.5 +/- 0.81 secs); type: functional
[8] = tested on: Mus musculus; test: Hypoglycemic activity in C57BL/6J-m+/+Leprdb (db/db) mouse assessed as reduction of plasma glucose level at 25 nmol/kg, ip administered 0.5 hrs prior to glucose challenge measured up to 17 hrs by IPGTT (reference value: >30 mM); type: functional
[9] = Mean residence time in Sprague-Dawley rat at 15 nmol/kg, sc by LC-MS/MS analysis; type: ADME, organism-based; conditions: in vivo
[10] = Tmax in Sprague-Dawley rat at 15 nmol/kg, sc by LC-MS/MS analysis; type: ADME, organism-based; conditions: in vivo
[11] = tested on: Mus musculus; test: Hypoglycemic activity in C57BL/6J-m+/+Leprdb (db/db) mouse assessed as reduction of plasma glucose level at 25 nmol/kg, ip administered 0.5 hrs prior to glucose challenge measured after 18 to 21 hrs by IPGTT (reference value: >30 mM); type: functional
[12] = tested on: Mus musculus; test: Antidiabetic activity in C57BL/6J-m+/+Leprdb (db/db) mouse assessed as reduction of blood glucose level at 25 nmol/kg, ip qd administered for 49 days followed by glucose challenge on day 52 measured up to 90 mins post glucose challenge by IPGTT; type: functional, organism-based; in short: as §2
[13] = Cmax in Sprague-Dawley rat at 15 nmol/kg, sc by LC-MS/MS analysis; type: ADME, organism-based; design: dose 15 nmol/kg, route subcutaneous; conditions: in vivo
[14] = tested on: Mus musculus; test: Antidiabetic activity in C57BL/6J-m+/+Leprdb (db/db) mouse assessed as reduction of HbA1c level at 25 to 50 nmol/kg, ip qd measured over 7 weeks of drug treatment; type: functional, organism-based
In short: (§3)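 Male and female db/db mice (6 weeks, n = 8/group) were matched on HbA1c and given ip injections once daily for 49 days (25 or 50 nmol/kg; comparator 25 nmol/kg; saline controls). Wild-type C57BL/6 littermates served for normalization. HbA1c was measured weekly and body weight daily.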

[15] = tested on: Mus musculus; test: Antidiabetic activity in C57BL/6J-m+/+Leprdb (db/db) mouse assessed as reduction of blood glucose level at 50 nmol/kg, ip qd administered for 49 days followed by glucose challenge on day 52 measured after 120 mins post glucose challenge by IPGTT; type: functional, organism-based; in short: as §2
[16] = tested on: Rattus norvegicus; test: Anticoagulant activity in Sprague-Dawley rat assessed as prothombin time at 25 nmol/kg, iv administered for 6 days measured on day 7 by coagulometric analysis (reference value: 13.5 +/- 0.32 secs); type: functional
[17] = tested on: Rattus norvegicus; test: AUC (0 to infinity) in Sprague-Dawley rat at 15 nmol/kg, sc by LC-MS/MS analysis; type: ADME, organism-based, Plasma; design: dose 15 nmol/kg, route subcutaneous, time infinity; conditions: in vivo
[18] = tested on: Mus musculus; test: Hypoglycemic activity in C57BL/6J-m+/+Leprdb (db/db) mouse assessed as time required to reduce plasma glucose level below 8.35 mM at 150 nmol/kg, ip administered for 0.5 hrs; type: functional
In short: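 Non-fasted male db/db mice (7 weeks, free access to food and water) got a single ip injection (25 or 150 nmol/kg) or saline. Glucose AUC0−48h and the time for glucose to return below 8.35 mM were derived. Mean ± SD, n = 6.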

[19] = Half life in Sprague-Dawley rat plasma at 1000 ng/mL by LC-MS/MS analysis; type: ADME, cell-free
[20] = tested on: Rattus norvegicus; test: Anticoagulant activity in Sprague-Dawley rat assessed as thombin time at 150 nmol/kg, iv administered for 6 days measured on day 7 by coagulometric analysis (reference value: 19.38 +/- 0.72 secs); type: functional
[21] = tested on: Mus musculus; test: Hypoglycemic activity in C57BL/6J-m+/+Leprdb (db/db) mouse assessed as reduction of plasma glucose level at 25 nmol/kg, ip administered 0.5 hrs prior to glucose challenge measured at 21.5 to 24 hrs by IPGTT; type: functional, organism-based
[22] = molecular target: Glucagon-like peptide 1 receptor (Homo sapiens, UniProt P43220); test: Activation of human GLP-1 receptor overexpressed in HEK293 cells assessed as cAMP accumulation after 20 mins by HTRF assay; type: functional, cell-based
Chain of Glucagon-like peptide 1 receptor (P43220 whole entry): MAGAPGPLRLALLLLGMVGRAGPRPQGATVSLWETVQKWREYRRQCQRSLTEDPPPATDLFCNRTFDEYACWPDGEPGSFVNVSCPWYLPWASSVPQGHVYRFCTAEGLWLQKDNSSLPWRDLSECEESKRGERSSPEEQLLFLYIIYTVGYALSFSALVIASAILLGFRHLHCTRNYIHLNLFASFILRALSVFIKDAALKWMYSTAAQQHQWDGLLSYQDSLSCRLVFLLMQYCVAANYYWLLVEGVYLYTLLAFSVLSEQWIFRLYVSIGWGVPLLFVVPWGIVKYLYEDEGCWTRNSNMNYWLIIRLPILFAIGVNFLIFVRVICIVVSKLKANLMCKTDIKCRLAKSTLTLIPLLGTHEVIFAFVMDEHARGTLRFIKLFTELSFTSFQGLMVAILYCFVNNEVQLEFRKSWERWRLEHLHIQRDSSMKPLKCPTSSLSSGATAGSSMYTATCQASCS

[23] = tested on: Mus musculus; test: Antidiabetic activity in ip dosed C57BL/6J-m+/+Leprdb (db/db) mouse assessed as suppression of body weight gain administered as qd measured over 7 weeks of drug treatment; type: functional, organism-based; in short: as §3
[24] = tested on: Rattus norvegicus; test: Anticoagulant activity in Sprague-Dawley rat assessed as prothombin time at 150 nmol/kg, iv administered for 6 days measured on day 7 by coagulometric analysis (reference value: 13.5 +/- 0.32 secs); type: functional
[25] = tested on: Rattus norvegicus; test: Antidiabetic activity in Sprague-Dawley rat assessed as increase of plasma insulin level at 25 nmol/kg, ip administered 0.5 hrs prior to glucose challenge measured for 120 mins by ELISA; type: functional, organism-based
In short: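 SD rats (200−250 g, n = 6/group) were fasted 12 h and given compound ip (25 nmol/kg) or saline 0.5 h before oral glucose (10 g/kg). Tail-vein blood glucose was read with a meter at −30, 0, 15, 30, 45, 60, 90, 120 and 180 min. Insulin was measured by rat insulin ELISA. Mean ± SD.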

[26] = tested on: Rattus norvegicus; test: Anticoagulant activity in Sprague-Dawley rat assessed as thombin time at 25 nmol/kg, iv administered for 6 days measured on day 7 by coagulometric analysis (reference value: 19.38 +/- 0.72 secs); type: functional
[27] = tested on: Rattus norvegicus; test: Antidiabetic activity in Sprague-Dawley rat assessed as reduction of plasma glucose level at 25 nmol/kg, ip administered 0.5 hrs prior to glucose challenge by OGTT (reference value: 13.32 +/- 1.84 mM); type: functional
[28] = tested on: Rattus norvegicus; test: Antidiabetic activity in Sprague-Dawley rat assessed as increase of plasma insulin level at 25 nmol/kg, ip administered 0.5 hrs prior to glucose challenge measured at 45 mins by ELISA; type: functional
[29] = tested on: Rattus norvegicus; test: Antidiabetic activity in Sprague-Dawley rat assessed as increase of plasma insulin level at 25 nmol/kg, ip administered 0.5 hrs prior to glucose challenge measured at 15 mins by ELISA; type: functional
[30] = Elimination half life in Sprague-Dawley rat at 15 nmol/kg, sc by LC-MS/MS analysis; type: ADME, organism-based; conditions: in vivo, read-out: beta t1/2 (converted)
[31] = molecular target: albumin (Homo sapiens, UniProt P02768); test: Binding affinity to human serum albumin at 100 ug/mL after 3 hrs relative to control; type: ADME; conditions: read-out: PB (converted)
Chain of albumin (P02768 whole entry): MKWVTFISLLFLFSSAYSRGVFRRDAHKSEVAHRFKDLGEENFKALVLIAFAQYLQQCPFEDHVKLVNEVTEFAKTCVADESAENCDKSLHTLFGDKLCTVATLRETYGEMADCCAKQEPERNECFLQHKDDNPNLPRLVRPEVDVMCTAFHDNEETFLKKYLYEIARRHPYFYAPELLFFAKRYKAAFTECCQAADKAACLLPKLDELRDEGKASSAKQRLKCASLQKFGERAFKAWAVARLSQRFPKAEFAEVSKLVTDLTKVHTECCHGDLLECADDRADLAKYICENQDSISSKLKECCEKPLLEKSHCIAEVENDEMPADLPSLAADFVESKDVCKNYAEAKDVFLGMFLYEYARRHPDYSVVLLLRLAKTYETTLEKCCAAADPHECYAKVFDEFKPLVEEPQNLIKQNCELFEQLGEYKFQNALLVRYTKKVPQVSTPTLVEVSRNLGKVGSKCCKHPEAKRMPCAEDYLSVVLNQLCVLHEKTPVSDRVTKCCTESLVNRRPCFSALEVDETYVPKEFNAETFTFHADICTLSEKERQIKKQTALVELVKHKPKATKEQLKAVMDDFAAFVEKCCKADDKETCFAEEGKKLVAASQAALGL
In short: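 Peptide at 100 μg/mL in PBS (50 μL) was incubated with HSA-conjugated Sepharose resin for 3 h at 25 °C, then centrifuged (1000 rpm, 10 min). Unbound peptide in the supernatant was quantified by micro BCA assay. Nonspecific adsorption was corrected with NHS-inactivated, albumin-free resin.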

[32] = tested on: Rattus norvegicus; test: Antidiabetic activity in Sprague-Dawley rat assessed as reduction of plasma glucose level at 25 nmol/kg, ip administered 0.5 hrs prior to glucose challenge measured at 15 to 60 mins by OGTT; type: functional, organism-based
[33] = tested on: Rattus norvegicus; test: Anticoagulant activity in Sprague-Dawley rat assessed as prothombin time at 1 umol/kg, iv administered for 6 days measured on day 7 by coagulometric analysis (reference value: 13.5 +/- 0.32 secs); type: functional
[34] = tested on: Rattus norvegicus; test: Anticoagulant activity in Sprague-Dawley rat assessed as activated […] time at 1 umol/kg, iv administered for 6 days measured on day 7 by coagulometric analysis (reference value: 26.5 +/- 0.81 secs); type: functional
[35] = tested on: Rattus norvegicus; test: Anticoagulant activity in Sprague-Dawley rat assessed as thombin time at 1 umol/kg, iv administered for 6 days measured on day 7 by coagulometric analysis (reference value: 19.38 +/- 0.72 secs); type: functional

SMILES: CC[C@H](C)[C@H](NC(=O)[C@H](Cc1ccccc1)NC(=O)[C@H](CCC(=O)O)NC(=O)[C@H](CCCCN)NC(=O)[C@H](C)NC(=O)[C@H](C)NC(=O)[C@H](CCC(N)=O)NC(=O)CNC(=O)[C@H](CCC(=O)O)NC(=O)[C@H](CC(C)C)NC(=O)[C@H](Cc1ccc(O)cc1)NC(=O)[C@H](CO)NC(=O)[C@H](CSC1CC(=O)N(CCCCCCCCCCCC(=O)Nc2ccc(C(c3c(O)c4ccccc4oc3=O)c3c(O)c4ccccc4oc3=O)cc2)C1=O)NC(=O)[C@@H](NC(=O)[C@H](CC(=O)O)NC(=O)[C@H](CO)NC(=O)[C@@H](NC(=O)[C@H](Cc1ccccc1)NC(=O)[C@@H](NC(=O)CNC(=O)[C@H](CCC(=O)O)NC(=O)CNC(=O)[C@@H](N)Cc1cnc[nH]1)[C@@H](C)O)[C@@H](C)O)C(C)C)C(=O)N[C@@H](C)C(=O)N[C@@H](Cc1c[nH]c2ccccc12)C(=O)N[C@@H](CC(C)C)C(=O)N[C@H](C(=O)N[C@@H](CCCCN)C(=O)NCC(=O)N[C@@H](CCCNC(=N)N)C(N)=O)C(C)C (stereo not given in full)
- Time [1]: 24.7 h
- Activity [2]: Active
- Activity [3]: inactive
- Activity [4]: 13.8 mM
- APTT [5]: 26.39 s
- Activity [6]: Active
- APTT [7]: 26.38 s
- Activity [8]: <12 mM
- MRT [9]: 33.8 h
- Tmax [10]: 1.82 h
- Activity [11]: <16 mM
- Activity [12]: Active
- Cmax [13]: 880 ng/mL
- Activity [14]: Active
- Activity [15]: inactive
- PT [16]: 13.39 s
- AUC [17]: 40600 ng·h/mL
- Time [18]: 35.8 h
- half-life at 1000 ng/mL [19]: 67.9 h
- TT [20]: 19.49 s
- Activity [21]: Active
- EC50 [22]: 0.0368 nM
- Activity [23]: Dose-dependent effect
- PT [24]: 13.55 s
- Activity [25]: Active
- TT [26]: 19.63 s
- Activity [27]: 6.9 mM
- Activity [28]: 582.08 pM
- Activity [29]: 1274.72 pM
- half-life [30]: 22.1 h
- fraction unbound at 3 h, 100 ug/mL [31]: 0.036
- Activity [32]: Active

SMILES: O=c1oc2ccccc2c(O)c1Cc1c(O)c2ccccc2oc1=O [DICUMAROL]
- PT [33]: 25.22 s
- APTT [34]: 56.36 s
- TT [35]: 36.85 s
